Laboratory results as given in ChEMBL document CHEMBL1149168, “Discovery and evaluation of potent P1 aryl heterocycle-based thrombin inhibitors” (J Med Chem, 2004).

How the values were obtained:
[1] = target: Prothrombin (Homo sapiens, UniProt P00734); test: Inhibitory potency against human thrombin
[2] = Ability to double the activated partial thromboplastin time (2x APTT) in human plasma; format: functional
[3] = Maximum plasma concentration of compound in dog following p.o. administration of 0.5 mg/kg; format: ADME, organism-based, Canis lupus familiaris; parameters: dose 0.5 mg/kg, route oral; conditions: po
Procedure, shortened: (§1)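 Male beagle dogs (10–12 kg), fasted overnight, were given the inhibitor orally at the stated mg/kg as a solution or suspension in 0.5% methocel. Plasma was stored at –20 °C until HPLC analysis.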

[4] = Half-life of compound in dog following p.o. administration of 0.5 mg/kg; format: ADME, organism-based, Canis lupus familiaris; parameters: dose 0.5 mg/kg, route oral; conditions: in vivo, po; procedure, shortened: as §1
[5] = Half-life of compound in dog following p.o. administration of 1 mg/kg; format: ADME, organism-based, Canis lupus familiaris; parameters: dose 1 mg/kg, route oral; conditions: in vivo, po; procedure, shortened: as §1
[6] = Maximum plasma concentration of compound in dog following p.o. administration of 1 mg/kg; format: ADME, organism-based, Canis lupus familiaris; parameters: dose 1 mg/kg, route oral; conditions: po; procedure, shortened: as §1
[7] = Maximum plasma concentration of compound in dog following p.o. administration of 0.95 mg/kg; format: ADME, organism-based, Canis lupus familiaris; parameters: dose 0.95 mg/kg, route oral; conditions: po; procedure, shortened: as §1
[8] = target: Coagulation factor X (Homo sapiens, UniProt P00742); test: Inhibitory potency of compound against human Coagulation factor Xa
[9] = Half-life of compound in dog following p.o. administration of 0.95 mg/kg; format: ADME, organism-based, Canis lupus familiaris; parameters: dose 0.95 mg/kg, route oral; conditions: in vivo, po; procedure, shortened: as §1
[10] = Half life of compound in dog following oral administration; format: ADME, organism-based, Canis lupus familiaris; conditions: in vivo; procedure, shortened: as §1
[11] = Oral bioavailability in dog; format: ADME, organism-based, Canis lupus familiaris; conditions: in vivo
[12] = Maximum plasma concentration of compound in dog following p.o. administration of 0.9 mg/kg; format: ADME, organism-based, Canis lupus familiaris; parameters: dose 0.9 mg/kg, route oral; conditions: po; procedure, shortened: as §1
[13] = Half-life of compound in dog following p.o. administration of 0.9 mg/kg; format: ADME, organism-based, Canis lupus familiaris; parameters: dose 0.9 mg/kg, route oral; conditions: in vivo, po; procedure, shortened: as §1
[14] = organism: Canis familiaris; test: Half life of compound in dog was determined; format: ADME, organism-based, Canis lupus familiaris; conditions: in vivo
[15] = Oral bioavailability of compound in rat; format: ADME, organism-based; conditions: in vivo
[16] = Oral bioavailability of compound in rhesus macaques; format: ADME, organism-based, Macaca mulatta; conditions: rhesus monkey, in vivo

Sequence of Coagulation factor X (P00742 41-179 limits assumed): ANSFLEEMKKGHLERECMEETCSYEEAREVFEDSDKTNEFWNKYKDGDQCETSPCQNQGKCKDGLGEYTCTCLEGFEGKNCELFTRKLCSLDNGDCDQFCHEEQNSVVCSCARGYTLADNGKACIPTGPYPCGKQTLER
Sequence of Coagulation factor X (P00742 235-488 limits assumed): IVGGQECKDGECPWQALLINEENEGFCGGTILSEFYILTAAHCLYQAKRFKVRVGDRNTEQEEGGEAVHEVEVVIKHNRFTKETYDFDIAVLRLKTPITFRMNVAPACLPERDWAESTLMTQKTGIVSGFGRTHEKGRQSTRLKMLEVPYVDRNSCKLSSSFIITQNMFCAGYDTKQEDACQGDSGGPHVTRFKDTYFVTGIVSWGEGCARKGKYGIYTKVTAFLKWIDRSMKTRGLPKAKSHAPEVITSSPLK

| SMILES | Ki [1] | 2x APTT [2] | other results |
| --- | --- | --- | --- |
| Cc1ccc(NS(=O)(=O)Cc2ccccc2)c(=O)n1CC(=O)NCc1cc(Cl)ccc1-n1cncn1 | 0.16 nM | 0.36 µM |  |
| N[C@H](Cc1ccccc1)C(=O)N1CCC[C@H]1CC(=O)NCc1ccccc1-n1cncn1 | 1.06 nM |  |  |
| O=C(Cn1ccnc(NCC(F)(F)c2ccccn2)c1=O)NCc1ccccc1-n1cncn1 | 16 nM | 2.06 µM |  |
| O=C(Cn1ccnc(NCC(F)(F)c2cccc[n+]2[O-])c1=O)NCc1cc(Cl)ccc1-n1cncn1 | 0.085 nM | 0.26 µM |  |
| O=C(Cn1c(Cl)cnc(NCC(F)(F)c2ccccn2)c1=O)NCc1cccc(Cl)c1 | 0.44 nM | 0.79 µM |  |
| O=C(Cn1c(Cl)cnc(NCC(F)(F)c2ccccn2)c1=O)NCc1ncccc1-n1cnnn1 | 0.14 nM | 0.25 µM |  |
| O=C(Cn1c(Cl)cnc(NCC(F)(F)c2ccccn2)c1=O)NCc1ccccc1-n1ccnc1 | 6.3 nM | 1.29 µM |  |
| O=C(Cn1c(Cl)cnc(NCC(F)(F)c2cccc[n+]2[O-])c1=O)NCc1ccccc1-n1cnnn1 | 0.05 nM | 0.2 µM |  |
| O=C(Cn1c(Cl)cnc(NCC(F)(F)c2ccccn2)c1=O)NCc1ccccc1-c1nnn[nH]1 | 940 nM |  |  |
| O=C(Cn1c(Cl)cnc(NCC(F)(F)c2ccccn2)c1=O)NCc1ccccc1-n1cncn1 | 0.45 nM | 0.23 µM | Cmax [3]: 1130 nM; half-life [4]: 3.5 h |
| Cn1nnnc1-c1ccccc1CNC(=O)Cn1c(Cl)cnc(NCC(F)(F)c2ccccn2)c1=O | 1.2 nM | 0.34 µM |  |
| N[C@H](Cc1ccccc1)C(=O)N1CCC[C@H]1CC(=O)NCc1cc(Cl)ccc1-n1cnnn1 | 0.33 nM | 0.23 µM |  |
| O=C(Cn1c(Cl)cnc(NCC(F)(F)c2cccc[n+]2[O-])c1=O)NCc1ccccc1-n1cncn1 | 0.21 nM | 0.29 µM | half-life [5]: 1.4 h; Cmax [6]: 860 nM |
| O=C(Cn1ccnc(NCC(F)(F)c2cccc[n+]2[O-])c1=O)NCc1ccccc1-n1cncn1 | 7.2 nM | 0.98 µM |  |
| O=C(Cn1ccnc(NCC(F)(F)c2ccccn2)c1=O)NCc1cc(Cl)ccc1-n1cnnn1 | 0.033 nM | 0.2 µM | Cmax [7]: 1310 nM; Ki [8]: 10 nM; half-life [9]: 2 h |
| O=C(Cn1c(Cl)cnc(NCC(F)(F)c2cccc[n+]2[O-])c1=O)NCc1cc(Cl)ccc1-n1cnnn1 |  | 0.13 µM |  |
| O=C(Cn1c(Cl)cnc(NCC(F)(F)c2ccccn2)c1=O)NCc1ccccc1-c1c[nH]cn1 | 4.2 nM | 1.83 µM |  |
| N[C@@H](C(=O)N1CCC[C@H]1C(=O)NCc1cc(Cl)ccc1Cl)C(c1ccccc1)c1ccccc1 | 3 nM |  | half-life [10]: 1.67 h; bioavailability [11]: 45% |
| Cc1ccc(NS(=O)(=O)Cc2ccccc2)c(=O)n1CC(=O)NCc1ccccc1-n1cncn1 | 7.3 nM | 1.06 µM |  |
| N[C@H](Cc1ccccn1)C(=O)N1CCC[C@H]1CC(=O)NCc1ccccc1-n1cncn1 | 2 nM | 0.39 µM |  |
| O=C(Cn1c(Cl)cnc(NCC(F)(F)c2ccccn2)c1=O)NCc1ccccc1-n1cnnn1 | 0.096 nM | 0.22 µM |  |

| SMILES | Ki [1] | 2x APTT [2] | other results |
| --- | --- | --- | --- |
| O=C(Cn1c(Cl)cnc(NCC(F)(F)c2ccccn2)c1=O)NCc1ncccc1-n1cncn1 | 0.66 nM | 0.33 µM |  |
| Cc1ccc(NS(=O)(=O)Cc2ccccc2)c(=O)n1CC(=O)NCc1cc(Cl)ccc1-n1cnnn1 | 0.018 nM | 0.23 µM | Ki [8]: 11 nM |
| O=C(Cn1c(Cl)cnc(NCC(F)(F)c2ccccn2)c1=O)NCc1cc(Cl)ccc1-n1cncn1 | < 0.01 nM | 0.17 µM |  |
| O=C(Cn1c(Cl)cnc(NCC(F)(F)c2ccccn2)c1=O)NCc1ccccc1 | 12 nM | 2.68 µM |  |
| Cn1nnc(-c2ccccc2CNC(=O)Cn2c(Cl)cnc(NCC(F)(F)c3ccccn3)c2=O)n1 | 5.8 nM | 1.72 µM |  |
| Cc1ccc(-n2cncn2)c(CNC(=O)CN2C=CN=C(NCC(F)(F)c3ccccn3)C2)c1 | 0.24 nM | 0.33 µM | Cmax [12]: 1040 nM; half-life [13]: 1.2 h |
| O=C(Cn1c(Cl)cnc(NCC(F)(F)c2ccccn2)c1=O)NCc1ccccc1-n1cnnc1 | 3.5 nM | 0.52 µM |  |
| O=C(Cn1c(Cl)cnc(NCC(F)(F)c2ccccn2)c1=O)NCc1ccccc1-c1csnn1 | 0.84 nM | 0.6 µM |  |
| O=C(Cn1c(Cl)cnc(NCC(F)(F)c2ccccn2)c1=O)NCc1ccccc1-c1cc[nH]n1 | 5.6 nM | 2.08 µM |  |
| N[C@H](Cc1ccccn1)C(=O)N1CCC[C@H]1CC(=O)NCc1cc(Cl)ccc1-n1cnnn1 | 0.4 nM | 0.2 µM |  |
| O=C(Cn1c(Cl)cnc(NCC(F)(F)c2ccccn2)c1=O)NCc1ccccc1-c1ncc[nH]1 | 7.2 nM | 2.88 µM |  |
| O=C(Cn1c(Cl)cnc(NCC(F)(F)c2ccccn2)c1=O)NCc1cc(Cl)ccc1-n1cnnn1 | 0.0015 nM | 0.18 µM |  |
| O=C(Cn1c(Cl)cnc(NCC(F)(F)c2ccccn2)c1=O)NCc1ccccc1-n1cccn1 | 6.9 nM | 1.9 µM |  |
| Cc1ccc(NS(=O)(=O)Cc2ccccc2)c(=O)n1CC(=O)NCc1ccccc1-n1cnnn1 | 1.4 nM | 0.37 µM |  |
| O=C(Cn1ccnc(NCC(F)(F)c2ccccn2)c1=O)NCc1ccccc1-n1cnnn1 | 2.7 nM | 0.52 µM |  |
| O=C(Cn1ccnc(NCC(F)(F)c2cccc[n+]2[O-])c1=O)NCc1cc(Cl)ccc1-n1cnnn1 | 0.013 nM | 0.12 µM | Ki [8]: 5 nM |
| O=C(Cn1c(Cl)cnc(NCC(F)(F)c2cccc[n+]2[O-])c1=O)NCc1cc(Cl)ccc1-n1cncn1 | < 0.01 nM | 0.2 µM |  |
| O=C(Cn1ccnc(NCC(F)(F)c2cccc[n+]2[O-])c1=O)NCc1ccccc1-n1cnnn1 | 1.1 nM | 0.42 µM | Ki [8]: 370 nM |
| O=C(Cn1c(Cl)cnc(NCC(F)(F)c2ccccn2)c1=O)NCc1ncccc1F [DPOC-4088] |  |  | T1/2 [14]: 4.5 h |
| Cc1nc(N)ccc1CNC(=O)Cn1c(C)cnc(NCCc2ccccc2)c1=O [L-375378] |  |  | bioavailability [11]: 91%; bioavailability [15]: 42%; bioavailability [16]: 60% |
